Data taken from ChEMBL document CHEMBL3351628, “2,4,5-Trisubstituted thiazole derivatives: a novel and potent class of non-nucleoside inhibitors of wild type and mutant HIV-1 reverse transcriptase” (Eur J Med Chem, 2014).
Calls of active or inactive are those of the source. No cut-off for these calls is given here.

How the values were obtained:
[1] = tested on: Human immunodeficiency virus 1; assay: Antiviral activity against HIV1 harboring reverse transcriptase K103N/P225H double mutant infected in HEK293T cells transfected with plasmid VSV-G/pNL4-3.luc.R-E- assessed as inhibition of viral replication after 48 hrs by luciferase reporter gene assay; type: functional, organism-based, HEK-293T; conditions: Human immunodeficiency virus 1, HEK-293T, 48 h
Outline: (§1)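 VSV-G-pseudotyped single-cycle virus: VSVG plasmid plus env-deficient pNL4-3.luc.R⁻E⁻ vector (wild type or RT-mutant) co-transfected into HEK 293T by calcium phosphate. Medium changed at 16 h, supernatant collected 48 h post-transfection, normalised by p24 ELISA to 0.2 ng p24/mL. HEK 293T targets seeded a day ahead; compound added 15 min before virus. Cells lysed 48 h post-infection, luciferase read. IC50 from dose–infectivity curves.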

[2] = tested on: Human immunodeficiency virus 1; assay: Antiviral activity against HIV1 harboring reverse transcriptase K103N/P225H double mutant infected in HEK293T cells transfected with plasmid VSV-G/pNL4-3.luc.R-E- assessed as inhibition of viral replication after 48 hrs by luciferase reporter gene assay relative HIV1; type: functional, HEK-293T
[3] = tested on: Human immunodeficiency virus 1; assay: Antiviral activity against HIV1 harboring reverse transcriptase K103N/G190A double mutant infected in HEK293T cells transfected with plasmid VSV-G/pNL4-3.luc.R-E- assessed as inhibition of viral replication after 48 hrs by luciferase reporter gene assay; type: functional, organism-based, HEK-293T; conditions: Human immunodeficiency virus 1, HEK-293T, 48 h; outline: as §1
[4] = tested on: Human immunodeficiency virus 1; assay: Antiviral activity against HIV1 harboring reverse transcriptase K103N/G190A double mutant infected in HEK293T cells transfected with plasmid VSV-G/pNL4-3.luc.R-E- assessed as inhibition of viral replication after 48 hrs by luciferase reporter gene assay relative HIV1; type: functional, HEK-293T
[5] = tested on: Human immunodeficiency virus 1; assay: Antiviral activity against HIV1 harboring reverse transcriptase K103N/V108I double mutant infected in HEK293T cells transfected with plasmid VSV-G/pNL4-3.luc.R-E- assessed as inhibition of viral replication after 48 hrs by luciferase reporter gene assay; type: functional, organism-based, HEK-293T; conditions: Human immunodeficiency virus 1, HEK-293T, 48 h; outline: as §1
[6] = tested on: Human immunodeficiency virus 1; assay: Antiviral activity against HIV1 harboring reverse transcriptase K103N/V108I double mutant infected in HEK293T cells transfected with plasmid VSV-G/pNL4-3.luc.R-E- assessed as inhibition of viral replication after 48 hrs by luciferase reporter gene assay relative HIV1; type: functional, HEK-293T
[7] = Retention time of the compound by HPLC analysis; type: physicochemical
[8] = tested on: Human immunodeficiency virus 1; assay: Antiviral activity against HIV1 infected in 293T cells assessed as time of 50% failure; type: functional
[9] = tested on: Human immunodeficiency virus 1; assay: Antiviral activity against wild type HIV1 infected in HEK293T cells transfected with plasmid VSV-G/pNL4-3.luc.R-E- assessed as inhibition of viral replication after 48 hrs by luciferase reporter gene assay; type: functional, organism-based, HEK-293T; outline: as §1
[10] = tested on: HEK-293T; assay: Cytotoxicity against HEK293T cells at 10 uM after 48 hrs; type: cell-based; conditions: human
Outline: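 HEK 293T cells incubated 48 h with compound at final 10 μM under the antiviral culture conditions, without virus. Viability read with a cell proliferation assay kit.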

[11] = tested on: Human immunodeficiency virus 1; assay: Antiviral activity against HIV1 harboring reverse transcriptase K103N mutant infected in HEK293T cells transfected with plasmid VSV-G/pNL4-3.luc.R-E- assessed as inhibition of viral replication after 48 hrs by luciferase reporter gene assay; type: functional, organism-based, HEK-293T; conditions: Human immunodeficiency virus 1, HEK-293T, 48 h; outline: as §1
[12] = tested on: Human immunodeficiency virus 1; assay: Antiviral activity against HIV1 harboring reverse transcriptase K103N mutant infected in HEK293T cells transfected with plasmid VSV-G/pNL4-3.luc.R-E- assessed as inhibition of viral replication after 48 hrs by luciferase reporter gene assay relative HIV1; type: functional, HEK-293T
[13] = tested on: Human immunodeficiency virus 1; assay: Antiviral activity against HIV1 harboring reverse transcriptase Y181C mutant infected in HEK293T cells transfected with plasmid VSV-G/pNL4-3.luc.R-E- assessed as inhibition of viral replication after 48 hrs by luciferase reporter gene assay; type: functional, organism-based, HEK-293T; conditions: Human immunodeficiency virus 1, HEK-293T, 48 h; outline: as §1
[14] = tested on: Human immunodeficiency virus 1; assay: Antiviral activity against HIV1 harboring reverse transcriptase Y181C mutant infected in HEK293T cells transfected with plasmid VSV-G/pNL4-3.luc.R-E- assessed as inhibition of viral replication after 48 hrs by luciferase reporter gene assay relative HIV1; type: functional, HEK-293T
[15] = tested on: Human immunodeficiency virus 1; assay: Antiviral activity against HIV1 harboring reverse transcriptase […]/K103N double mutant infected in HEK293T cells transfected with plasmid VSV-G/pNL4-3.luc.R-E- assessed as inhibition of viral replication after 48 hrs by luciferase reporter gene assay; type: functional, organism-based, HEK-293T; conditions: Human immunodeficiency virus 1, HEK-293T, 48 h; outline: as §1
[16] = tested on: Human immunodeficiency virus 1; assay: Antiviral activity against HIV1 harboring reverse transcriptase […]/K103N double mutant infected in HEK293T cells transfected with plasmid VSV-G/pNL4-3.luc.R-E- assessed as inhibition of viral replication after 48 hrs by luciferase reporter gene assay relative HIV1; type: functional, HEK-293T
[17] = tested on: Human immunodeficiency virus 1; assay: Antiviral activity against HIV1 harboring reverse transcriptase Y188L mutant infected in HEK293T cells transfected with plasmid VSV-G/pNL4-3.luc.R-E- assessed as inhibition of viral replication after 48 hrs by luciferase reporter gene assay; type: functional, organism-based, HEK-293T; conditions: Human immunodeficiency virus 1, HEK-293T, 48 h; outline: as §1
[18] = tested on: Human immunodeficiency virus 1; assay: Antiviral activity against HIV1 harboring reverse transcriptase Y188L mutant infected in HEK293T cells transfected with plasmid VSV-G/pNL4-3.luc.R-E- assessed as inhibition of viral replication after 48 hrs by luciferase reporter gene assay relative HIV1; type: functional, HEK-293T
[19] = tested on: Human immunodeficiency virus 1; assay: Antiviral activity against HIV1 at 10 uM; type: functional, organism-based
[20] = Human immunodeficiency virus 1, HEK-293T, 48 h, read-out: IC50

| Compound | IC50 [1] | fold change (FC) [2] | IC50 [3] | fold change (FC) [4] | IC50 [5] | fold change (FC) [6] | Retention_time [7] | Time [8] | IC50 [9, 20] | Activity [10] | IC50 [11] | fold change (FC) [12] | IC50 [13] | fold change (FC) [14] | IC50 [15] | fold change (FC) [16] | IC50 [17] | fold change (FC) [18] | inhibition [19] | IC50 ([9]; hek-293t) |
| --- | --- | --- | --- | --- | --- | --- | --- | --- | --- | --- | --- | --- | --- | --- | --- | --- | --- | --- | --- | --- |
| COc1ccc(CNc2nc(-c3ccccc3Cl)c(Cc3ccccc3)s2)cc1 | 0.78 µM | 17 | 4.18 µM | 90.9 | 0.82 µM | 17.8 | 26.43 min | 9 h | 0.046 µM | Non-toxic | 0.24 µM | 5.2 | 0.79 µM | 17.2 | 5.11 µM | 111 | > 10 µM | >217 |  |  |
| COc1ccc(-c2nc(N(C)C)sc2Cc2ccccc2)cc1 |  |  |  |  |  |  | 35.28 min |  |  | Non-toxic |  |  |  |  |  |  |  |  | inactive | Not Active |
| COc1ccc(CNc2nc(-c3ccc(F)cc3F)c(Cc3ccccc3)s2)cc1 | 3.59 µM | 56.1 | 0.4 µM | 6.3 | 1.84 µM | 28.8 | 17.37 min | 8.6 h | 0.064 µM | Non-toxic | 0.41 µM | 6.4 | 1.46 µM | 22.8 | 5.36 µM | 83.8 | > 10 µM | >156 |  |  |
| COc1ccc(CNc2nc(-c3ccccc3F)c(Cc3ccccc3)s2)cc1 | 4.81 µM | 77.6 | 0.16 µM | 2.6 | 4.73 µM | 76.3 | 24.29 min | 8.6 h | 0.062 µM | Non-toxic | 0.54 µM | 8.7 | 1.26 µM | 20.3 | 5.24 µM | 84.5 | > 10 µM | >161 |  |  |
